In ChEMBL document CHEMBL2424634, “Synthesis and SAR studies of 5-(pyridin-4-yl)-1,3,4-thiadiazol-2-amine derivatives as potent inhibitors of Bloom helicase” (Bioorg Med Chem Lett, 2013):
In brackets after ≈: the same amount, converted by molar mass. Activity calls are given as the source filed them. The calls are words filed in the database; no cut-off is given here.

Assays:
[1] = biological target: T1, RecQ-like DNA helicase BLM (Homo sapiens, UniProt P54132); assay: Inhibition of BLM (unknown origin) by gel-based DNA unwinding assay
[2] = organism: Homo sapiens; assay: Selectivity ratio of IC50 for WRN (unknown origin) to IC50 for BLM (unknown origin)
[3] = biological target: T2, ATP-dependent DNA helicase Q1 (Homo sapiens, UniProt P46063); assay: Inhibition of RECQ1 (unknown origin) by gel-based DNA unwinding assay
T2 sequence (P46063 whole entry): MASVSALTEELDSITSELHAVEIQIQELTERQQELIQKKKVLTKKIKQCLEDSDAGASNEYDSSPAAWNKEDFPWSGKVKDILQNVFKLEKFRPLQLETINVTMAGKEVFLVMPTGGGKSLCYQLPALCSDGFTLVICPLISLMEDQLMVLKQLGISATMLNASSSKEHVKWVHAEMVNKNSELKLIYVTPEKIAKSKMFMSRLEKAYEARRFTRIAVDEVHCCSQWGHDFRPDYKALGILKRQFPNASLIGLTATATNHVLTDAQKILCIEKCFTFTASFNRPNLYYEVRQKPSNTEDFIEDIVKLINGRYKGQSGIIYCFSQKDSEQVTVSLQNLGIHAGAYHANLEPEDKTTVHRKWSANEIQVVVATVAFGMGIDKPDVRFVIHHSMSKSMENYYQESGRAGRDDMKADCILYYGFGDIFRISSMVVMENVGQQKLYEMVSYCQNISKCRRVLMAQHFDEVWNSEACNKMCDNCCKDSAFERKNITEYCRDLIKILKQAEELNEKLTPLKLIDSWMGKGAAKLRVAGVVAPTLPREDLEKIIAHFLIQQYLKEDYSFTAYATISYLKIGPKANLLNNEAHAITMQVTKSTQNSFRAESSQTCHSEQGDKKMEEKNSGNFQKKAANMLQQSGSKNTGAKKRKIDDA

[4] = biological target: Bifunctional 3'-5' exonuclease/ATP-dependent helicase WRN (Homo sapiens, UniProt Q14191); assay: Inhibition of WRN (unknown origin) by gel-based DNA unwinding assay
[5] = organism: Homo sapiens; assay: Increase of sister chromatid exchange in human BLM-deficient PSNG13 cells at 1 to 5 uM; type: functional
Summary of the method: (§1)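 Used an isogenic pair of cell lines derived from GM08505 Bloom syndrome cells: PSNF5 (expresses BLM) and PSNG13 (lacks BLM). Cells were treated across a dose range and sister chromatid exchange frequency was scored.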

[6] = biological target: T1, RecQ-like DNA helicase BLM; assay: Inhibition of BLM in human PSNF5 cells assessed as increase of sister chromatid exchange at 1 to 5 uM; type: cell-based; summary of the method: as §1
[7] = biological target: T1, RecQ-like DNA helicase BLM; assay: Displacement of TAMRA-labeled oligonucleotide from BLM (unknown origin)
[8] = biological target: T1, RecQ-like DNA helicase BLM; assay: Inhibition of BLM (unknown origin) binding to single-stranded DNA by fluorescence polarization analysis
[9] = system: Liver; assay: Half life in mouse liver microsomes in presence of NADPH; type: ADME, Microsome
[10] = Metabolic stability of the compound in mouse plasma assessed as compound remaining after 5 hrs; type: ADME, cell-free; conditions: read-out: Stability
[11] = Kinetic solubility of the compound in PBS buffer at pH 7.4; type: physicochemical; conditions: read-out: Kinetic_solubility
Summary of the method: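 Kinetic solubility in PBS, pH 7.4, determined by chemiluminescent nitrogen detection (CLND) and by UV-Vis detection.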

[12] = biological target: T1, RecQ-like DNA helicase BLM; assay: Non-competitive inhibition of BLM (unknown origin) using ATP by Lineweaver-Burk double reciprocal plot analysis

T1 sequence (P54132 whole entry): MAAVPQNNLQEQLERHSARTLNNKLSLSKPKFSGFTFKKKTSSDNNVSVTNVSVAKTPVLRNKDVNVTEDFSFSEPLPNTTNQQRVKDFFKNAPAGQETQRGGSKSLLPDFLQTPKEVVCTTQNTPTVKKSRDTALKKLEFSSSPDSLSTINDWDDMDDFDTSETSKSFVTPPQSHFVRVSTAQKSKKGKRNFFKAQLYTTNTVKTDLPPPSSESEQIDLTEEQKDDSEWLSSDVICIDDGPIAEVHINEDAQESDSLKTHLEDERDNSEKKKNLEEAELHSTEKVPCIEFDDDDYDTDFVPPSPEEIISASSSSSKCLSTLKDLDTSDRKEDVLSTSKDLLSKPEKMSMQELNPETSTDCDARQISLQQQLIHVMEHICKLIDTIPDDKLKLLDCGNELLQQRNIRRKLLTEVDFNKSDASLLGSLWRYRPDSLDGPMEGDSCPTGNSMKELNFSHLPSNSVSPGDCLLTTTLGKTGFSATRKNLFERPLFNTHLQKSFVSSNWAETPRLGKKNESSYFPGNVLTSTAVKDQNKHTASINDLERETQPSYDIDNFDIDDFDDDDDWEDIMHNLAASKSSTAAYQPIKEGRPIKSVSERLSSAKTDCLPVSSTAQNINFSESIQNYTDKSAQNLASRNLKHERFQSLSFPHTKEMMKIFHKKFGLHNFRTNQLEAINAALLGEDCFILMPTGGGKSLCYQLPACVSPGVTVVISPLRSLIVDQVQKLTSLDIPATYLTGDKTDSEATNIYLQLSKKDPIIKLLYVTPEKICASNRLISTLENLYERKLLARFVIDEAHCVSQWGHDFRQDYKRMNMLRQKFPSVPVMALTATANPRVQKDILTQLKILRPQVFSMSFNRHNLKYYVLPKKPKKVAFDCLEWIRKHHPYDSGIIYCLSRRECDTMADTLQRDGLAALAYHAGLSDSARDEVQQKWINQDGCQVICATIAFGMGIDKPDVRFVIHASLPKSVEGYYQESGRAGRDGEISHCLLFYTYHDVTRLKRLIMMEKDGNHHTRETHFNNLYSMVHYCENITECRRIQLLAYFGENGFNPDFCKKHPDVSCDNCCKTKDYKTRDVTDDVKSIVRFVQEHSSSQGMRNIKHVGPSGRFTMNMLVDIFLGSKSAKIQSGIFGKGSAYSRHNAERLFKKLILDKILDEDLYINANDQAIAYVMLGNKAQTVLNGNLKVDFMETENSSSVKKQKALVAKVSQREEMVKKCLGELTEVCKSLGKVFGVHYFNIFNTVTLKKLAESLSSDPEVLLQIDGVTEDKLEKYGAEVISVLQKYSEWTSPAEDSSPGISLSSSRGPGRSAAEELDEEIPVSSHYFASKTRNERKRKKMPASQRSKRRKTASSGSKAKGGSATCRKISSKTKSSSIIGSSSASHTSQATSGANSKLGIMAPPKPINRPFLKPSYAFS
Sequence of Bifunctional 3'-5' exonuclease/ATP-dependent helicase WRN (Q14191 whole entry): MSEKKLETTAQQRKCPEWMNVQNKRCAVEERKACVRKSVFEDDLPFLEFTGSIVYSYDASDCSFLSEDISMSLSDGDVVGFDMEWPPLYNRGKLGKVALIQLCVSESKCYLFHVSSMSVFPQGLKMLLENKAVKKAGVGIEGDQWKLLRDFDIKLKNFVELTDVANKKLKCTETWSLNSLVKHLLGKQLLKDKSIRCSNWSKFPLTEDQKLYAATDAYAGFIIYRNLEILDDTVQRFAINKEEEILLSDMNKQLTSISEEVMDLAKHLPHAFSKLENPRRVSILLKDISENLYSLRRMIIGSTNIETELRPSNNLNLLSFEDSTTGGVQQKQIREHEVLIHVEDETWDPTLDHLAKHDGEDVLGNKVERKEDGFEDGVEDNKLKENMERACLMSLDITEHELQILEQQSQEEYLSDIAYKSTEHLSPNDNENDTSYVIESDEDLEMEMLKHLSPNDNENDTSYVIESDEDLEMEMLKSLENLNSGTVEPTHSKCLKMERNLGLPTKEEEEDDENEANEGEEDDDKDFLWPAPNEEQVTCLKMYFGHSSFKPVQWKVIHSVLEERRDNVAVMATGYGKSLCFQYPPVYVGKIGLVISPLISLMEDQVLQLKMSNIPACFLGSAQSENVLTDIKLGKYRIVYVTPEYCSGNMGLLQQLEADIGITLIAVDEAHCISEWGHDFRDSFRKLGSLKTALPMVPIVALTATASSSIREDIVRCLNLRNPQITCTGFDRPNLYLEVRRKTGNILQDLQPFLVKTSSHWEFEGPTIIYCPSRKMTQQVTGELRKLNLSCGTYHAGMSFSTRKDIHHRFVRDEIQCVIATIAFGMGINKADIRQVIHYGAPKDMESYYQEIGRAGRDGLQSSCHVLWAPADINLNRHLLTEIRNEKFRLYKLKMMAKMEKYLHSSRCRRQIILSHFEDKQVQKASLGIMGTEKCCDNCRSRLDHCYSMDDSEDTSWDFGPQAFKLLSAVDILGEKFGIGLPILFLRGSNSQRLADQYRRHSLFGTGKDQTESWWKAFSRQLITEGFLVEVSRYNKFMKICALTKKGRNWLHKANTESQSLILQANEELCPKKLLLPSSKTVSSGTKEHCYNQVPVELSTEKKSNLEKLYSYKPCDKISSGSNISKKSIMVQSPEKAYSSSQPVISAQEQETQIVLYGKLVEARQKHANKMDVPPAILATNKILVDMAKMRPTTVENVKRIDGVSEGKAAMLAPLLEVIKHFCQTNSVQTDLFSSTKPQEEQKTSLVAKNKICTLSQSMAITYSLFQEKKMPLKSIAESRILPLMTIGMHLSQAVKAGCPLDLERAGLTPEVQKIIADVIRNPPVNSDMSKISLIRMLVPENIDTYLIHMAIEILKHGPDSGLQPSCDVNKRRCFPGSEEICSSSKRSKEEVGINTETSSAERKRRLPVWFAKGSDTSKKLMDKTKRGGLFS

| Compound | IC50 ([1]; read-out: IC50) [µM] | IC50 [1] | also measured |
| --- | --- | --- | --- |
| N#Cc1ccc(NC(=O)Nc2nnc(-c3ccncc3)s2)cc1Br | 0.91 |  |  |
| O=C(Nc1ccc(Cl)c(Cl)c1)Nc1nnc(-c2ccncc2)o1 |  | Not Active |  |
| O=C(Nc1nnc(-c2ccncc2)s1)Oc1ccc2ccccc2c1 |  | Not Active |  |
| S=C(Nc1ccc(Cl)c(Cl)c1)Nc1nnc(-c2ccncc2)s1 | 4 |  |  |
| O=c1c(Nc2ccc(Cl)c(Cl)c2)c(Nc2nnc(-c3ccncc3)s2)c1=O | 4.3 |  |  |
| O=C(Nc1ccccc1)Nc1nnc(-c2ccncc2)s1 |  | Not Active |  |
| Cc1cc(NC(=O)Nc2nnc(-c3ccncc3)s2)ccc1-c1cn[nH]c1 | 16.8 |  |  |
| O=C(Nc1ccc(Cl)c(Cl)c1)Nc1nnc(N2CCNCC2)s1 |  | Not Active |  |
| N#Cc1cc(NC(=O)Nc2nnc(-c3ccncc3)s2)ccc1Br | 0.11 |  | Ratio IC50 [2]: 10; IC50 [3]: > 50 µM; IC50 [4]: 1.1 µM |
| CN1CCN(c2nnc(NC(=O)Nc3ccc(Cl)c(Cl)c3)s2)CC1 |  | Not Active |  |
| O=C(Nc1ccc(Cl)c(Cl)c1)Nc1nc(-c2ccncc2)cs1 | 28.1 |  |  |
| O=C(Nc1ccc(Cl)c(Cl)c1)N1CCN(c2ccncc2)CC1 |  | Not Active |  |
| O=C(Nc1ccc(Cl)c(Cl)c1)Nc1nnc(-c2ccncc2)s1 | 1.4 |  | Ratio IC50 [2]: 2.4; IC50 [3]: > 50 µM; IC50 [4]: 3.4 µM |
| O=C(Nc1ccc(Cl)cc1)Nc1nnc(-c2ccncc2)s1 | 40 |  |  |
| O=C(Nc1ccc(F)cc1)Nc1nnc(-c2ccncc2)s1 | 14.1 |  |  |
| O=C(Nc1ccc(-n2cncn2)c(F)c1)Nc1nnc(-c2ccncc2)s1 | 14.1 |  |  |
| N#Cc1ccc(NC(=O)Nc2nnc(-c3ccncc3)s2)cc1C(F)(F)F | 5.6 |  |  |
| O=C(Nc1ccc(F)c(F)c1)Nc1nnc(-c2ccncc2)s1 | 8.9 |  |  |
| O=C(Nc1ccc(Cl)c(Cl)c1)Nc1cccc(-c2ccncc2)n1 | 4 |  |  |

| Compound | IC50 ([1]; read-out: IC50) [µM] | IC50 [1] | also measured |
| --- | --- | --- | --- |
| Nc1ccc(-c2nnc(NC(=O)Nc3ccc(Cl)c(Cl)c3)s2)cc1 | 49 |  |  |
| O=C(Nc1ccc(Cl)c(Cl)c1)Nc1nnc(-c2cccnc2)s1 | 3.5 |  |  |
| N#Cc1ccc(NC(=O)Nc2nnc(-c3ccncc3)s2)cc1Cl | 1.6 |  |  |
| Nc1ccc(NC(=O)Nc2nnc(-c3ccncc3)s2)cc1C(F)(F)F | 40 |  |  |
| O=C(Nc1ccc(Cl)c(C(F)(F)F)c1)Nc1nnc(-c2ccncc2)s1 | 7.1 |  |  |
| O=C(Nc1ccc(-n2cncn2)c(C(F)(F)F)c1)Nc1nnc(-c2ccncc2)s1 | 36 |  |  |
| N#Cc1cc(NC(=O)Nc2nnc(-c3ccncc3)s2)ccc1-c1cn[nH]c1 | 1.1 |  | Activity [5]: inactive; inhibition [6]: Dose-dependent effect; inhibition [7]: Active; inhibition [8]: Dose-dependent effect; t1/2 [9]: > 1.33 h; remaining at 5 h [10]: 100%; solubility kinetic [11]: 10 µM (≈ 3.88 µg/mL); Ratio IC50 [2]: 6.5; IC50 [3]: > 50 µM; IC50 [4]: 7.1 µM; inhibition [12]: Active |
| O=C(Nc1ccc(Br)cc1)Nc1nnc(-c2ccncc2)s1 | 12.6 |  |  |
| O=C(Nc1ccc(F)c(C(F)(F)F)c1)Nc1nnc(-c2ccncc2)s1 |  |  | t1/2 [9]: > 1.33 h; remaining at 5 h [10]: 100%; solubility kinetic [11]: 1 µM (≈ 0.383 µg/mL); IC50 [3]: > 50 µM; IC50 [4]: 2.7 µM |
| N#C/N=C(/Nc1ccc(F)c(C(F)(F)F)c1)Nc1nnc(-c2ccncc2)s1 |  | Not Active |  |
| O=C(Nc1ccc(Cl)c(Cl)c1)Nc1ccc(-c2ccncc2)s1 |  | Not Active |  |
| Cc1cc(NC(=O)Nc2nnc(-c3ccncc3)s2)ccc1C#N | 3.2 |  |  |
| O=C(Nc1ccc(Cl)c([N+](=O)[O-])c1)Nc1nnc(-c2ccncc2)s1 | 1.3 |  |  |
| O=S(=O)(Cc1ccc(Cl)c(Cl)c1)Nc1nnc(-c2ccncc2)s1 |  | Not Active |  |
| N#Cc1cccc(NC(=O)Nc2nnc(-c3ccncc3)s2)c1 | 8.9 |  |  |
| N#Cc1cc(NC(=O)Nc2nnc(-c3ccncc3)s2)ccc1F | 0.3 |  | Ratio IC50 [2]: 7.3; IC50 [3]: > 50 µM; IC50 [4]: 2.2 µM |
| Cc1cc(NC(=O)Nc2nnc(-c3ccncc3)s2)ccc1Cl | 7.9 |  |  |
| O=C(Nc1ccc(Cl)c(Cl)c1)Nc1ccnc(-c2ccncc2)n1 |  | Not Active |  |
| O=C(Nc1ccc(Cl)c(Cl)c1)N1CCC(c2ccncc2)C1 (stereo not given) |  | Not Active |  |

| Compound | IC50 ([1]; read-out: IC50) [µM] | IC50 [1] | also measured |
| --- | --- | --- | --- |
| CN(C(=O)Nc1ccc2ccccc2c1)c1nnc(-c2ccncc2)s1 |  | Not Active |  |
| O=C(Nc1ccc(Br)c(Br)c1)Nc1nnc(-c2ccncc2)s1 | 2.1 |  | Ratio IC50 [2]: 1.4; IC50 [4]: 2.9 µM |
| Cc1cc(NC(=O)Nc2nnc(-c3ccncc3)s2)ccc1F | 15.8 |  |  |
| N#Cc1ccc(NC(=O)Nc2nnc(-c3ccncc3)s2)cc1 | 7.9 |  |  |
| N#Cc1cc(NC(=O)Nc2nnc(-c3ccncc3)s2)ccc1Cl | 0.1 |  | Ratio IC50 [2]: 16; IC50 [4]: 1.6 µM |
| O=C(Nc1ccc(Cl)c(Cl)c1)Nc1ncc(-c2ccncc2)s1 |  | Not Active |  |
| O=C(Cc1ccc2ccccc2c1)Nc1nnc(-c2ccncc2)s1 |  | Not Active |  |
| N#Cc1cc(NC(=O)Nc2nnc(-c3ccncc3)s2)ccc1-c1ccc[nH]1 | 1.8 |  |  |
| NC(=Nc1ccc(Cl)c(Cl)c1)Nc1nnc(-c2ccncc2)s1 | 14.1 |  |  |
| Nc1cc(NC(=O)Nc2nnc(-c3ccncc3)s2)ccc1Cl | 11.2 |  |  |
| O=C(Nc1ccc(-n2ccnc2)c(F)c1)Nc1nnc(-c2ccncc2)s1 | 10 |  |  |
| O=C(Nc1ccc(Cl)c(Cl)c1)Nc1cc(-c2ccncc2)n[nH]1 |  | Not Active |  |
| O=C(Nc1ccc(-c2cn[nH]c2)c(C(F)(F)F)c1)Nc1nnc(-c2ccncc2)s1 | 14.2 |  |  |
| Cc1cc(NC(=O)Nc2nnc(-c3ccncc3)s2)ccc1Br | 13.4 |  |  |
| O=C(Nc1ccc(Cl)c(Cl)c1)Nc1nnc(NC2CCNCC2)s1 |  | Not Active |  |
| O=C(Nc1ccc(Cl)c(Cl)c1)Nc1nnc(-c2ccccn2)s1 |  | Not Active |  |
| O=C(Nc1ccc(Cl)c(Cl)c1)NC1CCN(c2ccncc2)CC1 |  | Not Active |  |
| O=C(Nc1ccc(Cl)c(Cl)c1)Nc1nnc(-c2ccccc2)s1 |  | Not Active |  |
| O=C(Nc1ccc(Cl)c(Cl)c1)Nc1nnc(C2CCCCC2)s1 |  | Not Active |  |
